Bioassay records deposited in PubChem BioAssay by several laboratories.
Most compounds without a hit are left out; they make up all but 12% or so of the library.
CHOP inh: inhibitors of CHOP promoter induction, primary screen, cell-based, unfolded protein response, luciferase reporter; CHO-K1 CHOP-promoter luciferase, tunicamycin-induced, 15-18 h; inhibition, % at 10 µM; hit rate 3.8% among 220,000;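 active = compounds that reduced the stress-induced luciferase reporter signal by more than about 70% of percent inhibition, limit read from the data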;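 also: 0% = tunicamycin plus vehicle and 100% = wells without tunicamycin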
Autophagy mod: autophagy modulators in MEF cells, primary screen, imaging, high-content, MEF GFP-LC3. MEF GFP-LC3 puncta imaging; test concentration mostly 10 µM. calls only at 10 µM (by protocol). hit rate 0.98% among 190,000;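 active = percentage of spot-positive cells more than 3 SD above its plate mean, without a fluorescence outlier flag or 80% toxicity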;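 also: spot-positive cell cutoff set from DMSO-treated cells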
b-catenin transl: modulators of beta-catenin nuclear translocation, primary screen, imaging, HeLa cells, immunofluorescence, high-content; hit rate 0.3% among 190,000; nuclear translocation activity, % at 5 µM; AID 1665, 2009;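 active = nuclear translocation activity above 50% at 5 µM, with a well cell count of 50 or more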;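 also: per-cell ratio of nuclear to cytoplasmic median beta-catenin stain intensity; plate controls were DMSO negative control for no effect and GSK-3 inhibitor IX positive control for full effect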
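Test system: human HeLa cells, endogenous beta-catenin. Times: 24 h compound exposure, 37°C. Measured by: beta-catenin immunofluorescence imaging with DAPI.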
Dynein cargo inh: inhibitors of GR-EGFP nuclear translocation, primary screen, dynein cargo transport inhibitor project, imaging, high-content, 3617.4 mouse cells; test concentration mostly 20 µM; stimulated with dexamethasone, 1 µM; active compounds read low; z-score, hits read low; hit rate 0.47% among 220,000; AID 1381, 2008;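 active = plate z-score of nuclear minus cytoplasmic receptor signal below a set negative limit, without overly bright fluorescence or cell loss, cut at about -3.5 in these data, passing the limit was not always enough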;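 also: z-score of nuclear minus cytoplasmic ring GR-EGFP intensity difference per well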
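Buffer or medium: tet-free, stripped-serum medium; reagent: dexamethasone at 1.0 µM final, 30 min; incubation: 48 h induction, 1 h compound, 30 min dex at 37 °C; measured by: formaldehyde fixation, Hoechst nuclear stain, 10x automated fluorescence imaging; read-out: nuclear-to-cytoplasmic GR-EGFP distribution per well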
L major viab: Leishmania major promastigote growth inhibition, primary screen | Leishmania major promastigotes, resazurin fluorescence viability | inhibition, % at 10 µM | hit rate 9% among 200,000; in the data active = inhibition above about 50%;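 also: promastigotes grown with compound for 44 hours at 28 °C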
MT stabilize HCS: microtubule stabilizers in HeLa cells, primary screen, imaging, high-content imaging. HeLa tubulin immunostaining HCS, 24 h; share of cells brighter than vehicle mean+2SD. % tubulin-high responders, % at 10 µM. hit rate 0.83% among 200,000;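 active = plate Z-score above 3 for both tubulin-high and condensed-nucleus cell shares, with cell loss under 80%, at 10 µM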;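 also: anti alpha tubulin signal scored within the nucleus-defined area of each cell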
An asterisk follows results filed as active; i = inactive; nt = no result shown; + = active, no number.

SMILES | CHOP inh | Autophagy mod | b-catenin transl | Dynein cargo inh | L major viab | MT stabilize HCS
O=[N+]([O-])c1cccc(Cl)c1CSc1ccccn1 | 17 | i | 1 | 0.66 | 10 | 1
CCCN1C(=O)/C(=C/c2ccc(OCC(=O)OCC)cc2)NC1=S | 3 | i | -1 | -0.14 | 4 | 3
COCCn1c(C)cc(C(=O)CSc2nc3nc(C)cc(C)n3n2)c1C | 6 | i | nt | -0.23 | 62* | 3
O=C(Cn1cc2c(n1)CCCC2)Nc1cc(-c2cccc(Cl)c2)no1 | 95* | i | -3 | -0.5 | -5 | 1
O=S1(=O)CC/C(=N/Nc2ccc(C(F)(F)F)cn2)c2cc(F)ccc21 | 95* | i | -1 | 0.81 | 1 | 2
O=C(COC(=O)c1cc(-c2ccc(Cl)s2)nc2ccccc12)NCc1ccco1 | 81* | i | 0 | -0.15 | 1 | 1
CCOC(=O)C1=C(C)N=c2s/c(=C\c3ccc(OCC(=O)O)cc3)c(=O)n2C1c1ccc(OC(C)C)cc1 (centres undefined) | 17 | i | -1 | -0.57 | -7 | 4
CCOc1cc(N2CCOCC2)c(OCC)cc1NC(=O)COC(=O)c1cc2ccccc2cc1O | 39 | i | nt | -0.45 | 62* | 2
Cc1ccnc(NC(=O)/C=C/c2cccs2)c1 | 27 | i | 2 | 1.1 | -10 | 14*
CC(=C/C(=O)O)/C=C/c1ccc([N+](=O)[O-])cc1 | 1 | i | 1 | 0.3 | 4 | 3
CCOc1ccc(/C=N/OCC(=O)Nc2ccc3c(c2)OCO3)cc1 | 4 | i | 0 | -0.33 | -3 | 6
CCOc1nc(NCc2ccco2)nc(Nc2ccc(OC)cc2)n1 | 53 | i | 0 | 0.086 | 84* | 1
CC1CN(Cc2ccccn2)CCC1=O (centres undefined) | 46 | i | 4 | -0.31 | 53* | 4
CSc1ccc(CN2CCN(Cc3ccccc3)C(CCO)C2)cc1 (centres undefined) | 12 | i | -2 | -0.59 | 74* | 3
Cc1nn(-c2ccccn2)c2nc(-c3cccs3)cc(C(=O)NCc3ccco3)c12 | -30 | i | nt | -0.71 | 53* | 1
CC1CCN(c2nc(NCc3ccco3)nc(N)c2[N+](=O)[O-])CC1 | 4 | i | 3 | -0.37 | 10 | 4
Cc1ccc(C(=O)Nc2cccc([N+](=O)[O-])c2)cc1S(=O)(=O)Nc1cccc(C(=O)O)c1 | 9 | i | 6 | 0.0049 | -7 | 4
Cc1ccc2cc3c(NC(=O)c4ccco4)nn(CC(C)C)c3nc2c1 | 70* | i | -2 | -0.78 | 4 | 3
Cc1cc(C(=O)CSc2nnc(-c3cccc(F)c3)n2N)c(C)n1Cc1ccc2c(c1)OCO2 | nt | i | -2 | -0.043 | 75* | 5
CN1CCc2cccc3c2C1Cc1ccc(O)c(O)c1-3 (centres undefined) | 74* | nt | nt | nt | nt | nt
Cc1ccccc1-n1c(Cc2cccs2)n[nH]c1=S | 2 | i | -1 | 0.34 | -5 | 4
CC(=O)NCCCc1c[nH]c2ccc(Cl)cc12 | 27 | i | -2 | 0.54 | -2 | 1
O=C(/C=C\c1ccco1)Oc1cccc2cccnc12 | -5 | i | -1 | 1.9 | 97* | 1
CCOC(=O)c1c(NC(=S)NCC2CCCO2)sc(C)c1C (centres undefined) | 17 | i | 0 | 1.2 | -6 | 3
Cc1ccc(-c2csc3nc4c5ccccc5c(NCCCN5CCOCC5)nn4c(=O)c23)cc1 | 11 | i | 8 | -0.18 | 101* | 4
SMILES | CHOP inh | Autophagy mod | b-catenin transl | Dynein cargo inh | L major viab | MT stabilize HCS
Cc1ccc(/C=C2\SC(=S)N(/N=C/c3cc([N+](=O)[O-])ccc3O)C2=O)o1 | 18 | i | 0 | 0.3 | -1 | 4
O=C(CCCCn1c(=O)[nH]c2ccccc2c1=O)N1CCN(c2cccc(C(F)(F)F)c2)CC1 | 88* | i | -1 | 1.9 | 82* | 4
Cc1nc(C(C)N(C)Cc2nc(-c3ccc4c(c3)OCO4)no2)c(C)s1 (centres undefined) | -11 | i | -1 | 1.3 | 4 | 3
CC(C)Cn1c(N)c(C(=O)COC(=O)c2cc(-c3ccco3)nc3ccccc23)c(=O)n(C)c1=O | 3 | i | 0 | -1 | 77* | 2
CCN(CC)c1ccc(/C=N/N=C(c2ccccc2)c2ccccc2)c(O)c1 | 32 | + | 5 | -1.2 | -1 | 2
CC1CCCN(C/C=C/c2ccccc2[N+](=O)[O-])C1 (centres undefined) | 8 | i | -1 | 2.1 | 88* | 2
Cc1ccc(Nc2nc(-c3ccc(S(=O)(=O)N4CCCC4)cc3)cs2)cc1C | 44 | i | 2 | -0.13 | 90* | 4
Fc1cc(F)cc(NC(=S)NCCCN2CCOCC2)c1 | 0 | i | 1 | 1 | 54* | 2
COc1ccccc1NC(=O)C(NC(=O)OC(C)(C)C)C(C)OCc1ccccc1 (centres undefined) | 38 | i | 0 | -0.45 | 4 | 2
Oc1ccc(Br)cc1C=Nc1ccc2c3c(cccc13)CC2 | 16 | i | 2 | -0.031 | 71* | 4
O=C(N/N=C/c1nn(-c2ccccc2)cc1-c1ccc(Cl)cc1)c1ccncc1 | 17 | i | 6 | 0.4 | 60* | 3
N#Cc1cnn2ccn(C3OC(CO)C(O)C3O)c12 (centres undefined) | 3 | nt | -4 | 1.4 | nt | nt
Nc1c(C(=O)Nc2ccc(S(=O)(=O)N3CCCC3)cc2)sc2nc3cc4c(cc3cc12)CCC4 | 66 | + | 2 | -2.5 | 28 | 28*
Cc1cc(C)n2nc(CC(=O)NC3CCCCCC3)nc2n1 | 19 | i | -2 | 0.27 | -3 | 3
O=C(O)c1ccccc1SC1CC(=O)N(c2ccccc2)C1=O (centres undefined) | 2 | i | -3 | -0.44 | 51* | 3
COc1cc(/C=N/Nc2nc(Nc3ccccc3)nc(-n3nc(C)cc3C)n2)cc(OC)c1OC | -27 | + | -2 | -0.45 | 100* | 5
COc1ccc(NC(=O)CN(c2ccccc2)S(=O)(=O)N(C)C)cc1Cl | 8 | i | 0 | -0.81 | 9 | 2
Cc1ccc(C(=O)Nc2ccccc2C(=O)NCc2ccco2)cc1S(=O)(=O)N1CCCCC1 | 14 | i | 0 | 0.064 | 62* | 4
COc1ccc(NS(=O)(=O)c2cc(S(C)(=O)=O)ccc2C)cc1 | 13 | i | 1 | -0.7 | 49 | 4
CCn1c(=O)cc(OCC(=O)Nc2ccccc2C#N)c2ccccc21 | 10 | nt | -4 | -1 | -9 | 3
O=C(O)c1cc(-c2c[nH]c3ccccc23)nc2ccc3ccccc3c12 | -20 | i | 2 | -0.45 | -5 | 5
COc1ccc(NC(=O)NCCCN2CCC(Cc3ccccc3)CC2)cc1 | 0 | nt | 1 | -0.36 | nt | nt
